Measurements taken from ChEMBL document CHEMBL1208778, “Synthesis and anti-cancer activity of chalcone linked imidazolones” (2010).
Values belong to the molecule of their own block, whether it stands above or below them. Active and inactive are the calls of the source. No cut-off for these calls is given here.

What was measured:
Type in all cases: functional
[1] = Growth inhibition of human RPMI8266 cells
Method in brief: (§1)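 Five-dose testing was run within the NCI (Bethesda) in vitro Anticancer Screen Program on a panel of 53 human tumour cell lines from nine cancer types. Growth inhibition is reported as GI50.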

K562 = test: Growth inhibition of human K562 cells; method in brief: as §1
A549 = test: Growth inhibition of human A549 cells; method in brief: as §1
EKVX = test: Growth inhibition of human EKVX cells; method in brief: as §1
HOP-62 = test: Growth inhibition of human HOP62 cells; method in brief: as §1
HOP-92 = test: Growth inhibition of human HOP92 cells; method in brief: as §1
NCI-H226 = test: Growth inhibition of human NCI-H226 cells; method in brief: as §1
NCI-H23 = test: Growth inhibition of human NCI-H23 cells; method in brief: as §1
NCI-H322M = test: Growth inhibition of human NCI-H322M cells; method in brief: as §1
NCI-H460 = test: Growth inhibition of human NCI-H460 cells; method in brief: as §1
NCI-H522 = test: Growth inhibition of human NCI-H522 cells; method in brief: as §1
COLO 205 = test: Growth inhibition of human COLO205 cells; method in brief: as §1
HCC 2998 = test: Growth inhibition of human HCC2998 cells; method in brief: as §1
HCT-116 = test: Growth inhibition of human HCT116 cells; method in brief: as §1
HCT-15 = test: Growth inhibition of human HCT15 cells; method in brief: as §1
HT-29 = test: Growth inhibition of human HT-29 cells; method in brief: as §1
KM12 = test: Growth inhibition of human KM12 cells; method in brief: as §1
SW-620 = test: Growth inhibition of human SW620 cells
Method in brief: (§2)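 Compounds that passed a preliminary screen were tested at five doses in the NCI (Bethesda) in vitro Anticancer Screen Program against a 53-line human tumour panel spanning leukemia, lung, colon, CNS, melanoma, ovarian, renal, prostate and breast. Growth inhibition is reported as GI50.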

SF-268 = test: Growth inhibition of human SF268 cells; method in brief: as §1
SF-295 = test: Growth inhibition of human SF295 cells; method in brief: as §1
SF-539 = test: Growth inhibition of human SF539 cells; method in brief: as §1
SNB-19 = test: Growth inhibition of human SNB19 cells; method in brief: as §2
SNB-75 = test: Growth inhibition of human SNB75 cells; method in brief: as §2
U-251 = test: Growth inhibition of human U251 cells; method in brief: as §2
A498 = test: Growth inhibition of human A498 cells; method in brief: as §1
786-0 = test: Growth inhibition of human 786-0 cells; method in brief: as §1
ACHN = test: Growth inhibition of human ACHN cells; method in brief: as §1
CAKI-1 = test: Growth inhibition of human Caki1 cells; method in brief: as §1
RXF 393 = test: Growth inhibition of human RXF393 cells; method in brief: as §1
SN12C = test: Growth inhibition of human SN12C cells; method in brief: as §2
TK-10 = test: Growth inhibition of human TK10 cells; method in brief: as §2
UO-31 = test: Growth inhibition of human UO31 cells; method in brief: as §2
PC-3 = test: Growth inhibition of human PC3 cells; method in brief: as §1
OVCAR-3 = test: Growth inhibition of human OVCAR-3 cells; method in brief: as §1
OVCAR-4 = test: Growth inhibition of human OVCAR4 cells; method in brief: as §1
OVCAR-5 = test: Growth inhibition of human OVCAR5 cells; method in brief: as §1
OVCAR-8 = test: Growth inhibition of human OVCAR8 cells; method in brief: as §1
NCI/ADR-RES = test: Growth inhibition of human NCI/ADR-RES cells; method in brief: as §1
SK-OV-3 = test: Growth inhibition of human SKOV3 cells; method in brief: as §2
MCF7 [2] = test: Growth inhibition of human MCF7 cells; method in brief: as §1
MDA-MB-231 = test: Growth inhibition of human MDA-MB-231 cells; method in brief: as §1
[3] = Growth inhibition of human Hs 578T cells; method in brief: as §1
BT-549 = test: Growth inhibition of human BT549 cells; method in brief: as §1
T47D = test: Growth inhibition of human T47D cells; method in brief: as §2
LOX IMVI = test: Growth inhibition of human LOXIMVI cells; method in brief: as §1
Malme-3M = test: Growth inhibition of human MALME-3M cells; method in brief: as §1
M14 = test: Growth inhibition of human M14 cells; method in brief: as §1
MDA-MB-435 = test: Growth inhibition of human MDA-MB-435 cells; method in brief: as §1
SK-MEL-2 = test: Growth inhibition of human SK-MEL-2 cells; method in brief: as §1
SK-MEL-28 = test: Growth inhibition of human SK-MEL-28 cells; method in brief: as §1
SK-MEL-5 = test: Growth inhibition of human SK-MEL-5 cells; method in brief: as §1
UACC-257 = test: Growth inhibition of human UACC257 cells; method in brief: as §2
UACC-62 = test: Growth inhibition of human UACC62 cells; method in brief: as §2
MCF7 [4] = test: Cell cycle arrest in human MCF7 cells assessed as accumulation at G0 phase at 10 uM after 24 hrs by FACS analysis
Method in brief: (§3)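 MCF-7 breast carcinoma cells were exposed to 10 µM test compound for 24 h, with DMSO as the vehicle control. Cell-cycle distribution was read by FACS as the percentage of cells in G0, G1, S and G2/M.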

MCF7 [5] = test: Cell cycle arrest in human MCF7 cells assessed as accumulation at G1 phase at 10 uM after 24 hrs by FACS analysis; method in brief: as §3
MCF7 [6] = test: Cell cycle arrest in human MCF7 cells assessed as accumulation at S phase at 10 uM after 24 hrs by FACS analysis; method in brief: as §3
MCF7 [7] = test: Cell cycle arrest in human MCF7 cells assessed as accumulation at G2/M phase at 10 uM after 24 hrs by FACS analysis; method in brief: as §3
MCF7 [8] = test: Cell cycle arrest in human MCF7 cells assessed as accumulation at G0 phase at 30 uM after 24 hrs by FACS analysis
Method in brief: (§4)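 MCF-7 cells were treated at 30 µM for 24 h alongside a DMSO control. Fractions in G0, G1, S and G2/M phases were measured by FACS, and values are means of three experiments.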

MCF7 [9] = test: Cell cycle arrest in human MCF7 cells assessed as accumulation at G1 phase at 30 uM after 24 hrs by FACS analysis; method in brief: as §4
MCF7 [10] = test: Cell cycle arrest in human MCF7 cells assessed as accumulation at S phase at 30 uM after 24 hrs by FACS analysis; method in brief: as §4
MCF7 [11] = test: Cell cycle arrest in human MCF7 cells assessed as accumulation at G2/M phase at 30 uM after 24 hrs by FACS analysis; method in brief: as §4

GI50 (K562): 3.69 µM
GI50 (A549): inactive
GI50 (NCI-H226): inactive
GI50 (NCI-H23): 3.56 µM
GI50 (NCI-H322M): 12.9 µM
GI50 (NCI-H460): 3.74 µM
GI50 (NCI-H522): 4.1 µM
GI50 (COLO 205): 7.38 µM
GI50 (HCC 2998): 2.46 µM
GI50 (HCT-116): 1.39 µM
GI50 (HCT-15): 3.85 µM
GI50 (HT-29): 2 µM
GI50 (SW-620): 1.75 µM
GI50 (U-251): 2.12 µM
GI50 (786-0): 2.14 µM
GI50 (ACHN): 7.17 µM
GI50 (PC-3): inactive
GI50 (OVCAR-3): 2.4 µM
GI50 (OVCAR-4): 11.4 µM
GI50 (OVCAR-5): 3.11 µM
GI50 (OVCAR-8): 3.85 µM
GI50 (SK-OV-3): 31.4 µM
GI50 (MCF7 [2]): 1.74 µM
GI50 (MDA-MB-231): 13.8 µM
GI50 (BT-549): 12.3 µM
GI50 (T47D): 6.65 µM
GI50 (MDA-MB-435): 3.63 µM
GI50 (SK-MEL-2): 3.44 µM
GI50 (SK-MEL-28): 10.9 µM
GI50 (SK-MEL-5): 8.7 µM
Structure (SMILES): COc1cc(/C=C/C(=O)c2cccc(-n3cc(-c4ccc(Cl)cc4)[nH]c3=O)c2)cc(OC)c1OC
GI50 [1]: 3.92 µM
GI50 (EKVX): inactive
GI50 (HOP-62): inactive
GI50 (HOP-92): inactive
GI50 (KM12): 5.45 µM
GI50 (SF-268): 5.07 µM
GI50 (SF-295): 24.3 µM
GI50 (SF-539): 3.49 µM
GI50 (SNB-19): 16.1 µM
GI50 (SNB-75): inactive
GI50 (A498): 30.2 µM
GI50 (CAKI-1): inactive
GI50 (RXF 393): 3.22 µM
GI50 (SN12C): 5.14 µM
GI50 (TK-10): 6.46 µM
GI50 (UO-31): 7.03 µM
GI50 (NCI/ADR-RES): 2.36 µM
GI50 [3]: 5.96 µM
GI50 (LOX IMVI): 1.72 µM
GI50 (Malme-3M): 18.1 µM
GI50 (M14): 4.36 µM
GI50 (UACC-257): 17.4 µM
GI50 (UACC-62): 8.88 µM
Activity (MCF7 [4]): 4.49%
Activity (MCF7 [5]): 67.68%
Activity (MCF7 [6]): 13.91%
Activity (MCF7 [7]): 13.92%
Activity (MCF7 [8]): 12%
Activity (MCF7 [9]): 44%
Activity (MCF7 [10]): 17%
Activity (MCF7 [11]): 27%

GI50 (K562): 3.35 µM
GI50 (A549): 3.89 µM
GI50 (NCI-H226): 24.8 µM
GI50 (NCI-H23): 3.35 µM
GI50 (NCI-H322M): 10.6 µM
GI50 (NCI-H460): 2.49 µM
GI50 (COLO 205): 2.01 µM
GI50 (HCC 2998): 4.09 µM
GI50 (HCT-116): 3.02 µM
GI50 (HCT-15): 3.1 µM
GI50 (HT-29): 3.33 µM
GI50 (SW-620): 2.41 µM
GI50 (U-251): 1.61 µM
GI50 (786-0): 2.98 µM
GI50 (ACHN): 2.76 µM
GI50 (PC-3): 2.82 µM
GI50 (OVCAR-3): 3.08 µM
GI50 (OVCAR-4): 5.3 µM
GI50 (OVCAR-5): 5.44 µM
GI50 (OVCAR-8): 2.8 µM
GI50 (SK-OV-3): 11.1 µM
GI50 (MCF7 [2]): 2.47 µM
GI50 (MDA-MB-231): 3.86 µM
GI50 (BT-549): 9.32 µM
GI50 (T47D): 4.24 µM
GI50 (MDA-MB-435): 3.12 µM
GI50 (SK-MEL-2): 8.26 µM
GI50 (SK-MEL-28): 5.63 µM
GI50 (SK-MEL-5): 3.18 µM
Structure (SMILES): O=C(/C=C/c1cccc(O)c1)c1cccc(-n2cc(-c3ccccc3)[nH]c2=O)c1
GI50 [1]: 2.15 µM
GI50 (EKVX): 15.6 µM
GI50 (HOP-62): 6.93 µM
GI50 (HOP-92): 5.04 µM
GI50 (KM12): 1.83 µM
GI50 (SF-268): 4.53 µM
GI50 (SF-295): 18.2 µM
GI50 (SF-539): 1.98 µM
GI50 (SNB-19): 10.9 µM
GI50 (SNB-75): 12.1 µM
GI50 (A498): 14.3 µM
GI50 (CAKI-1): 13.3 µM
GI50 (RXF 393): 1.89 µM
GI50 (SN12C): 3.14 µM
GI50 (UO-31): 2.16 µM
GI50 (NCI/ADR-RES): 3.73 µM
GI50 [3]: 6.14 µM
GI50 (LOX IMVI): 1.85 µM
GI50 (Malme-3M): 6.21 µM
GI50 (M14): 4.53 µM
GI50 (UACC-257): 7.68 µM
GI50 (UACC-62): 3.65 µM
Activity (MCF7 [4]): 2.1%
Activity (MCF7 [5]): 57.26%
Activity (MCF7 [6]): 18.48%
Activity (MCF7 [7]): 22.16%
Activity (MCF7 [8]): 11.07%
Activity (MCF7 [9]): 53.92%
Activity (MCF7 [10]): 17.21%
Activity (MCF7 [11]): 17.8%
